# The full list was thinned out, with hits kept by preference.
# HCT116 PTEN-null: growth suppressors of cells with PTEN tumor suppressor deletion; HCT116 PTEN-null viability, CellTiter-Glo, 60 h; stronger effect = lower value; viability, % at 10 µM; 140,000 compounds, 1.2% hits;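 active = viability at or below a set limit, 4 SD under the median of all tested compounds, cut at about 3.7% in these data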;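 note: PTEN knockout HCT116 line with beta catenin targeted HCT116 as companion control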
# Fibroblast inh: blocks proliferation of human lung fibroblasts | 85,000 compounds, 1.1% hits | viability, % at 10 µM | LL 47 human lung fibroblast viability, ATP luminescence; stronger effect = lower value;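 active = viability at or below 50% in the single dose screen; inactive = viability above 50%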;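 note: compound exposure lasted 72 h before the ATP readout; 100% = median luminescence of untreated cell-only wells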
#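 Material: human lung fibroblast line LL 47, low passage; Evaluation: viability percentage against median untreated-cell control; Buffer or medium: 15% FBS in IMEM; Incubation: 72 h compound exposure at 37 °C after overnight plating; Dosing: 0.1% DMSO in all compound wells; Measured by: CellTiter-Glo luminescence.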
# bCat KO growth: beta-catenin-lacking colon tumor cell growth suppression; HCT116 beta-catenin knockout viability, CellTiter-Glo, 60 h; stronger effect = lower value; viability, % at 10 µM; 140,000 compounds, 1.5% hits; AID 818;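 active = viability at or under a set limit, the compound median less 4 SD, cut at about 6% in these data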;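 note: 0% = Hyamine 1622 control at 20 µM and 100% = untreated cell control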
# H69AR inhibit: blocks growth of human H69AR lung tumor cells; viability, % at 10 µM; H69AR lung tumor viability, ATP luminescence, 72 h; stronger effect = lower value; 85,000 compounds, 6% hits;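 active = viability at or below 40%; inactive = viability above 40%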;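 note: multidrug resistant small cell line overexpressing MRP-1 efflux transporter; 100% = mean luminescence of untreated control wells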
# HUVEC inhibit: human endothelial cell proliferation inhibition; HUVEC proliferation, CellTiter-Glo luminescence, 72 h; stronger effect = lower value; viability, % at 10 µM (by protocol); 86,000 compounds, 1.1% hits;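 active = viability at or below 30%; inactive = viability above 30%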;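 note: 100% = median luminescence of DMSO-only cell control wells on each plate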
# * marks the source's active call; other numbers are inactive results; · = no result shown.
SMILES,HCT116 PTEN-null,Fibroblast inh,bCat KO growth,H69AR inhibit,HUVEC inhibit
Cc1ccc(NC(=O)CSc2nnc(-c3ccco3)c(-c3ccco3)n2)cc1,23,65,18,26*,44
Cc1cccc(NC(=O)C2c3ccccc3C(=O)N3CCc4ccccc4C23)n1 (configuration not stated),92,90,91,84,108
CN(C)/C=C1\C(=O)c2ccc(N(C)C)nc2CC1c1ccccc1 (configuration not stated),·,94,·,·,93
COc1cc(C(C[N+](=O)[O-])c2c(-c3ccccc3)cc3ccccn23)cc(OC)c1OC (configuration not stated),35,34*,56,11*,64
N=c1c(C(=O)NCc2ccco2)cc2c(=O)n3ccccc3nc2n1Cc1ccccc1,45,91,55,46,79
Cc1cc(NC(=O)CC2CCCC2)n(-c2nc3ccccc3[nH]2)n1,15,·,14,29*,59
Cc1ccc2c(c1)c1c(n2CC(O)Cn2c(C)nc3ccccc32)C(=O)CCC1 (configuration not stated),42,92,36,81,74
Cc1cc(NCCC(C)C)n2nc(C)c(-c3ccccc3)c2n1,78,82,92,13*,70
C1CCC(C(CC2CCCCN2)C2CCCCC2)CC1 (configuration not stated),2.2*,1.8*,1.5*,1.3*,1.6*
Cc1[nH]c(=O)[nH]c(=O)c1NS(=O)(=O)c1ccccc1,107,·,100,·,·
CCn1cc([N+](=O)[O-])c(C(=O)N2N=C(c3cccc4ccccc34)CC2c2ccccc2O)n1 (configuration not stated),7,88,3.4*,79,78
COc1ccc(/C=C/C(=O)O)cc1OC,103,·,94,·,·
O=C1c2ccccc2C(=O)C1c1ccnc2ccccc12,12,68,9,41,50
CSc1nsc(/C=C/Nc2cccc(Cl)c2)c1C#N,62,97,66,29*,93
O=C(Nc1ccc2c(c1)C(=O)N(c1ccccc1)C2=O)C1CCCO1 (configuration not stated),97,105,97,92,101
CC1CCCCN1C(=O)CSc1nc(C2CC2)nc2c1cnn2-c1ccccc1 (configuration not stated),76,·,80,·,·
CCCCOc1ccc(CNC(=S)N/N=C/c2ccc(OC)c(OC)c2)cc1,54,·,75,·,·
CCN(CC)Cc1ccccc1Sc1ccccc1,95,·,90,·,·
COc1cc(C2=NOC(C(=O)NCc3ccc(F)cc3)C2)cc(OC)c1OC (configuration not stated),12,·,15,·,·
CCCSc1nc2c(cnn2-c2ccccc2)c(=O)[nH]1,103,93,107,106,73
Cc1ccc(C2CC(=O)Nc3cc4c(cc32)OCCO4)s1 (configuration not stated),92,83,83,53,85
O=C(COC(=O)c1cc(-c2ccccc2)nc2ccccc12)Nc1ccc2c(c1)OCO2,117,·,87,·,·
O=S(=O)(Nc1nc2ccccc2nc1Nc1ccc(N2CCOCC2)cc1)c1cc(Cl)ccc1Cl,45,·,55,·,·
CCN(CC(=O)Nc1ccc2c(c1)CCC2)Cc1nc2ccccc2c(=O)[nH]1,71,86,75,33*,84
N=c1c(C(=O)NCc2ccc(F)cc2)cc2c(=O)n3ccccc3nc2n1Cc1ccco1,62,·,60,·,·
SMILES,HCT116 PTEN-null,Fibroblast inh,bCat KO growth,H69AR inhibit,HUVEC inhibit
Cn1c(=O)c2c(nc(SCC(=O)N3CCCCCC3)n2C)n(C)c1=O,100,108,103,78,102
COc1ccc(OC)c(-c2cnc(OC(C)(C)C)nc2OC(C)(C)C)c1,16,·,15,·,·
O=C(NC(Nc1ncc(S(=O)(=O)c2ccc([N+](=O)[O-])cc2)s1)(C(F)(F)F)C(F)(F)F)c1ccc(Cl)cc1,3.1*,·,2.6*,·,·
CC(=O)c1cc2c(cc1NS(=O)(=O)c1ccc3c(c1)OCCO3)OCO2,88,89,82,65,97
COc1ccc(NC(=O)CCn2cccc2)cc1,84,109,86,97,106
C=CCn1nc([N+](=O)[O-])nc1Sc1cccc2cccnc12,1.8*,·,2.1*,·,·
O=C(/C=C/c1ccc([N+](=O)[O-])cc1)NCc1cccnc1,81,·,97,·,·
Cc1ccc(/C=N/Nc2ccnc3cc(Cl)ccc23)c(C)c1,1.6*,·,1.3*,·,·
O=[N+]([O-])c1cccc(/C=C/c2nc3ccc([N+](=O)[O-])cc3[nH]2)c1,3.7*,·,9,·,·
O=C(NC(=S)Nc1ccc2c(c1)OCO2)c1ccc(Cl)cc1,64,·,0.2*,·,·
NC(=O)C1CCN(c2nc(C3CC3)nc3c2nnn3Cc2ccccc2Cl)CC1,83,94,83,31*,85
COc1ccc(CCNC(=O)CSc2nnc(NC(C)=O)s2)cc1OC,89,·,92,·,·
O=S(=O)(c1ccccc1)N(CC(O)Cn1c2ccccc2c2ccccc21)c1ccccc1 (configuration not stated),17,·,16,·,·
Cc1ccc(NC(=O)/C=C/c2ccc([N+](=O)[O-])s2)cc1,4,·,9,·,·
COc1cc2c(cc1OC)C(c1ccc3c(c1)OCO3)C1=C(CC(C)(C)CC1=O)N2 (configuration not stated),74,96,79,63,81
COC(=O)[C@@H]1CC[C@H](C)[C@@H](c2ccc(C)cc2)N1C(=O)c1ccc(/C=N/O[C@@H](C)CN2CCCCc3nc(C)c(C)cc32)cc1,12,·,5.9*,·,·
CC(C)CNC(=S)N(Cc1ccco1)Cc1cc2cc3c(cc2[nH]c1=O)OCCO3,27,·,35,·,·
Cn1cc(C(=O)NCCN2CCN(c3cccc(Cl)c3)CC2)c2c3ccccc3n(C)c2c1=O,54,91,15,16*,58
CC(=O)Oc1c(S(=O)(=O)c2ccc(C)cc2)c(C)nn1C(C)(C)C,100,102,104,91,108
COc1ccc(CNC(=O)/C(C#N)=C2\N=C(NC(=O)c3cccs3)c3ccccc32)cc1,88,·,92,·,·
O=C(NCc1cccnc1)C(=O)NCC1OCCN1S(=O)(=O)c1ccc(F)cc1 (configuration not stated),105,·,89,·,·
Cc1ccc(C(NC(=O)N2CCOCC2)=C(Cl)Cl)cc1F,1.4*,92,3.4*,8.7*,103
CCOC(=O)/C(=N\Nc1ccccc1)c1csc(Nc2ccc(C)cc2)n1,34,79,42,3.3*,25*
Cc1cccc(N2CCN(c3nc4ccc(Cl)cc4n4cnnc34)CC2)c1C,1.0*,29*,0.8*,2.1*,14*
Cn1c(=O)c2c(SCC(=O)N3CCOCC3)nc(CC(C)(C)C)nc2n(C)c1=O,61,35*,49,24*,45
